Measured values taken from ChEMBL document CHEMBL4270576, “Discovery of a benzenesulfonamide-based dual inhibitor of microsomal prostaglandin E2 synthase-1 and 5-lipoxygenase that favorably modulates lipid mediator biosynthesis in inflammation” (Eur J Med Chem, 2018).
Calls of active or inactive are those of the source. The calls are words filed in the database; no cut-off is given here.

Legend:
[1] = molecular target: T1, Polyunsaturated fatty acid 5-lipoxygenase (Homo sapiens) (UniProt P09917); test: Inhibition of 5-LO in human M1 macrophages derived from LPS/IFNgamma-polarized human monocyte derived macrophages assessed as effect on LTB4 level at 3 uM preincubated for 15 mins followed by Escherichia coli (O6:K2:H1) challenge for 90 mins by LC-MS/MS analysis; set-up: scale not given: the % may be the effect or the level left
T1 sequence (whole entry): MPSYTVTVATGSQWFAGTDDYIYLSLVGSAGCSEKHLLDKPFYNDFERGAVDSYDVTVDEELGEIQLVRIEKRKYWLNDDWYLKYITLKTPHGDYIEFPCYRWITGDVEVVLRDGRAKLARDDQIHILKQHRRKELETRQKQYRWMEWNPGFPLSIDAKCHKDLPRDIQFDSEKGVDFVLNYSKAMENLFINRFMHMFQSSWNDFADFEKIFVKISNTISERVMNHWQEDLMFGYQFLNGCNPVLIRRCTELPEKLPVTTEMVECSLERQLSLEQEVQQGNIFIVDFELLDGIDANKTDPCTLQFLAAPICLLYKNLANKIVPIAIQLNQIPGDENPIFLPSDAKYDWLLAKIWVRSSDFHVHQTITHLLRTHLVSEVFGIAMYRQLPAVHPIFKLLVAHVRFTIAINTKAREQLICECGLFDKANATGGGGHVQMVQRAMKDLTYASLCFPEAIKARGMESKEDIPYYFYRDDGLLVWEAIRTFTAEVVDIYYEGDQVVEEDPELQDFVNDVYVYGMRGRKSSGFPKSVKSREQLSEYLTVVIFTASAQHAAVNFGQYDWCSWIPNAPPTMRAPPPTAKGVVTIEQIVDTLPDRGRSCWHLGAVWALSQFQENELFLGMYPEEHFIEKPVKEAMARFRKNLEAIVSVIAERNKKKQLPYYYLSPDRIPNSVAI
In short: (§1)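 Monocytes differentiated 6 days with GM-CSF (20 ng/ml) in RPMI/10% FCS, then polarized 48 h with LPS 100 ng/ml plus IFN-γ 20 ng/ml (M1). Cells (2 × 10^6) in PBS with 1 mM CaCl2 pre-incubated 15 min at 37 °C with 3 µM compound or 0.1% DMSO, then E. coli O6:K2:H1 (1:50) for 90 min. Methanol with deuterated standards added; SPE; UPLC-MS/MS; expressed as % of vehicle.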

[2] = molecular target: T2, Prostaglandin E synthase (Homo sapiens) (UniProt O14684); test: Inhibition of mPGES-1 in LPS/IFNgamma-differentiated human M1 macrophages assessed as effect on PGE2 level at 3 uM preincubated for 15 mins followed by Escherichia coli (O6:K2:H1) challenge for 90 mins by LC-MS/MS analysis; set-up: scale not given: the % may be the effect or the level left; in short: as §1
T2 sequence (whole entry): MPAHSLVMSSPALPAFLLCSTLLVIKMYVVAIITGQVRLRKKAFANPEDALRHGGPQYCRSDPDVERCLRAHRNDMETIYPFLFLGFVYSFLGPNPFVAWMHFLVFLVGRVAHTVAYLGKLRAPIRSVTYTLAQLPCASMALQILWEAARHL

[3] = molecular target: T3, Polyunsaturated fatty acid lipoxygenase ALOX12 (Homo sapiens) (UniProt P18054); test: Modulation of 12-LO-mediated 14-HDHA level in human M2 macrophages derived from IL4-polarized human monocyte derived macrophages at 3 uM preincubated for 15 mins followed by Escherichia coli (O6:K2:H1) challenge for 90 mins by LC-MS/MS analysis
T3 sequence (whole entry): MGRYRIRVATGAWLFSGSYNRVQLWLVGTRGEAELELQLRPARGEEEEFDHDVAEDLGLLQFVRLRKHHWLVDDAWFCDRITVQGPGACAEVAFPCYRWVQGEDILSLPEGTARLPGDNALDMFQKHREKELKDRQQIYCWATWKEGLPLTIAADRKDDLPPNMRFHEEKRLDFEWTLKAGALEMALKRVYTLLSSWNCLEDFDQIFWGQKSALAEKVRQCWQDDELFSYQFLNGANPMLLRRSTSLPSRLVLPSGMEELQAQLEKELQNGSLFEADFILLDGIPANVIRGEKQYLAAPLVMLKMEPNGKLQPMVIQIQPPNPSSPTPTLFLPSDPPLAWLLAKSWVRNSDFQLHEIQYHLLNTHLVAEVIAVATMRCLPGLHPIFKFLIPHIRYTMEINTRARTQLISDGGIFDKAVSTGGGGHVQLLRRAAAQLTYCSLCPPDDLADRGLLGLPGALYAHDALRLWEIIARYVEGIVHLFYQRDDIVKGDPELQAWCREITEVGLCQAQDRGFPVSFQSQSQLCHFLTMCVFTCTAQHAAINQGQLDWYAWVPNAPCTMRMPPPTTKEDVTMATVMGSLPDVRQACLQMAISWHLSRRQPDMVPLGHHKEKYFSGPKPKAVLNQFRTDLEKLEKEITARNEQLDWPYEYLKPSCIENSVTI
In short: (§2)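 Monocytes differentiated 6 days with M-CSF (20 ng/ml), then polarized 48 h with IL-4 20 ng/ml (M2). Cells (2 × 10^6) in PBS/1 mM CaCl2 pre-incubated 15 min at 37 °C with 3 µM compound or 0.1% DMSO, then challenged with E. coli O6:K2:H1 (1:50) for 90 min. Lipid mediators extracted by SPE with deuterated internal standards and quantified by UPLC-MS/MS as % of vehicle.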

[4] = molecular target: T3, Polyunsaturated fatty acid lipoxygenase ALOX12 (Homo sapiens); test: Modulation of 12-LO-mediated 12-HETE level in human M2 macrophages derived from IL4-polarized human monocyte derived macrophages at 3 uM preincubated for 15 mins followed by Escherichia coli (O6:K2:H1) challenge for 90 mins by LC-MS/MS analysis; in short: as §2
Macrophage cell line = test: Modulation of 4-HDHA level in human M2 macrophages derived from IL4-polarized human monocyte derived macrophages at 3 uM preincubated for 15 mins followed by Escherichia coli (O6:K2:H1) challenge for 90 mins by LC-MS/MS analysis; assay type: functional; in short: as §2
Homo sapiens = species on record: Homo sapiens; test: Modulation of LO-mediated AT-PD1 level in human M2 macrophages derived from IL4-polarized human monocyte derived macrophages at 3 uM preincubated for 15 mins followed by Escherichia coli (O6:K2:H1) challenge for 90 mins by LC-MS/MS analysis; in short: as §2
Mus musculus = test: Antiinflammatory activity in zymosan induced CD-1 mouse model of inflammation assessed as reduction in LTB4 levels in air pouch at 10 mg/kg, ip preincubated for 30 mins followed by zymosan challenge and measured after 4 hrs by ELISA; assay type: functional, organism-based
In short: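 Air pouch formed by s.c. injection of 2.5 mL sterile air in CD-1 mice; on day 6, 10 mg/kg i.p. (2% DMSO/saline) given 30 min before 1 ml 1% w/v zymosan into the pouch. After 4 h, exudate collected with 1 ml saline and centrifuged; leukocytes counted in Burker chamber; LTB4 in supernatant by ELISA (ng/mL). n=6 mice per group.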

Leukotriene C4 synthase = molecular target: T4, Leukotriene C4 synthase (Homo sapiens, UniProt Q16873); test: Inhibition of LTC4 synthase (unknown origin)
T4 sequence (Q16873 whole entry): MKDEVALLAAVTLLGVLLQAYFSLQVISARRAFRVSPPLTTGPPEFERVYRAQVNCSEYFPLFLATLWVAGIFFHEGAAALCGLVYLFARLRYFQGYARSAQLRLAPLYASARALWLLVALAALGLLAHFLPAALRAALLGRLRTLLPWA

[5] = molecular target: T1, Polyunsaturated fatty acid 5-lipoxygenase (Homo sapiens); test: Ratio of IC50 for recombinant human 5-LO to IC50 for 5-LO in human neutrophils

Activity [1]: 11%
Activity [2]: 72%
Activity [3]: 125%
Activity [4]: 151%
Activity (Homo sapiens): 106%
IC50 (Leukotriene C4 synthase): 1800 nM
Ratio IC50 [5]: 8
Compound: O=C(O)c1ccc(N(Cc2cccc(OCc3ccccc3)c2)S(=O)(=O)c2ccc(-c3ccccc3)cc2)cc1
Activity (Macrophage cell line): 86%
Activity (Mus musculus): Active
